Molecules are shown by their SMILES. The campaign covered roughly 24,000 compounds. Fewer than 10 were called active. A selection follows. Values without a mark were called inactive. No stated cut-off is given here; in the data, active means caspase activation above about 5.9%; inconclusive means no clear call, values can overlap the other calls; inactive means below about 2.2%.

This assay in a line: A1 inhibitors via caspase activation, primary screen, cell-based, luminescence, HTS, two replicates (AID 2465). To be noted: MEF A1-2A-BIM cells, caspase-Glo luminescence, 3 h; stronger effect = higher value; percent of clofoctol response, DMSO zero; concentration not given here. In outline:
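system = A1-2A-BIM-expressing MEF cells | quantity = 2500 MEF cells/well | dosing = 50 nL compound per well, pinned | schedule = overnight cell settling, then 3 h compound exposure, 37 °C | signal = luminescence from DEVD-luciferin Caspase-Glo reagent, 1:1 in 50 mM HEPES, 1 h RT | read-out = Caspase-3/7 activation, seen as rise in luminescence signal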
Take `COc1ccc(NC(=O)N(C)C[C@H]2OCCCC[C@@H](C)Oc3ccc(NS(=O)(=O)c4ccc(F)cc4)cc3C(=O)N([C@@H](C)CO)C[C@@H]2C)cc1`: the caspase activation is -0.991%.
As for `COC(=O)CCCCCCC(=O)N/N=C/c1cccs1`, the figure is 0.382%.
`C[C@H](CO)N1C[C@H](C)[C@H](CN(C)C(=O)Nc2cccc3ccccc23)OCCCC[C@H](C)Oc2ccc(NC(=O)Nc3ccc4c(c3)OCO4)cc2C1=O`: the caspase activation was 0.835%.
As for `Cc1noc(C)c1S(=O)(=O)Nc1ccc2c(c1)C(=O)N([C@@H](C)CO)C[C@H](C)[C@H](CN(C)CC1CCCCC1)OCCCC[C@H](C)O2`, the caspase activation is -0.748%.
As for `C[C@@H]1CN([C@@H](C)CO)C(=O)c2cc(NS(=O)(=O)c3cccs3)ccc2O[C@@H](C)CCCCO[C@@H]1CN(C)C(=O)NC1CCCCC1`, the figure is -0.476%.
As to `Cc1ccc(S(=O)(=O)N(C)C[C@H]2Oc3c(NC(=O)c4ccc(-c5nccs5)cc4)cccc3C(=O)N([C@H](C)CO)C[C@H]2C)cc1`, the caspase activation is -0.882%.
As for `Cc1ccc(S(=O)(=O)N(C)C[C@H]2OCCCC[C@@H](C)Oc3ccc(NC(=O)NC4CCCCC4)cc3C(=O)N([C@H](C)CO)C[C@@H]2C)cc1`, the figure is -0.124%; as for `C[C@@H]1CN([C@H](C)CO)C(=O)c2cc(NC(=O)Nc3ccc(F)cc3)ccc2O[C@@H]1CN(C)Cc1ccc(Cl)c(Cl)c1`, 0.0143%.
Turning to `C[C@H]1CN([C@@H](C)CO)C(=O)c2cccc(NS(=O)(=O)c3cccs3)c2O[C@H]1CN(C)Cc1ccc(C(=O)Nc2ccccc2N)cc1`, the caspase activation was -0.485%.
As to `C[C@@H]1CN([C@H](C)CO)C(=O)Cc2cc(NC(=O)Nc3ccc4c(c3)OCO4)ccc2O[C@@H]1CN(C)Cc1ccc(C(=O)Nc2ccccc2N)cc1`, the caspase activation is -1.67%.
As for `O=C(CCCCCC(=O)N/N=C/c1ccc[nH]1)NO`, the caspase activation is -0.622%.
As to `C[C@@H]1CCCCO[C@@H](CN(C)Cc2ccc3c(c2)OCO3)[C@@H](C)CN([C@@H](C)CO)C(=O)c2cc(NC(=O)C3CCCCC3)ccc2O1`, the caspase activation was 1.06%.
For the molecule `Cc1noc(C)c1NC(=O)N(C)C[C@@H]1OCCCC[C@H](C)Oc2ccc(NC(=O)NC3CCCCC3)cc2C(=O)N([C@H](C)CO)C[C@H]1C`, the caspase activation is -1.23%.
Turning to `Cc1noc(C)c1S(=O)(=O)N(C)C[C@H]1OCCCC[C@@H](C)Oc2ccc(NC(=O)c3ccccc3)cc2C(=O)N([C@@H](C)CO)C[C@H]1C`, the caspase activation was 0.679%.
As for `C[C@@H]1CCCCO[C@@H](CN(C)Cc2ccncc2)[C@H](C)CN([C@H](C)CO)C(=O)c2cc(NC(=O)NC3CCCCC3)ccc2O1`, the figure is 0.887%; as for `C[C@@H]1CCCCO[C@@H](CN(C)C(=O)C2CCCCC2)[C@H](C)CN([C@H](C)CO)C(=O)c2cc(NC(=O)c3ccccc3)ccc2O1`, -0.0371%.
As to `CNC[C@@H]1Oc2ccc(NC(=O)C3CCCCC3)cc2CC(=O)N([C@@H](C)CO)C[C@H]1C`, the caspase activation was -2%.
Turning to `Cc1noc(C)c1NC(=O)Nc1ccc2c(c1)CC(=O)N([C@@H](C)CO)C[C@H](C)[C@H](CN(C)S(=O)(=O)c1c(C)noc1C)O2`, the caspase activation is -0.264%.
On to `C[C@@H]1CN([C@H](C)CO)C(=O)Cc2cc(NC(=O)C3CCCCC3)ccc2O[C@H]1CN(C)S(=O)(=O)c1ccc(Cl)cc1`, for which the caspase activation is -0.597%.
Consider `Cc1noc(C)c1NC(=O)N(C)C[C@H]1OCCCC[C@H](C)Oc2ccc(NC(=O)Cc3ccccc3)cc2C(=O)N([C@H](C)CO)C[C@@H]1C`, for which the caspase activation was -0.000815%.
Turning to `Cc1noc(C)c1S(=O)(=O)N(C)C[C@@H]1OCCCC[C@H](C)Oc2ccc(NC(=O)NC3CCCCC3)cc2C(=O)N([C@@H](C)CO)C[C@H]1C`, the caspase activation was 2.87%.
In the case of `COc1cc(O)cc(OC)c1/C=N/NC(=O)c1ccccc1O`, the caspase activation is -0.325%.
Regarding `C[C@@H]1CCCCO[C@@H](CN(C)C(=O)Nc2cccc3ccccc23)[C@H](C)CN([C@@H](C)CO)C(=O)c2cc(NS(=O)(=O)c3ccccc3)ccc2O1`, the caspase activation was 0.255%.
Turning to `COc1ccc(S(=O)(=O)Nc2ccc3c(c2)C(=O)N([C@@H](C)CO)C[C@H](C)[C@@H](CN(C)C(=O)Nc2ccc4c(c2)OCO4)OCCCC[C@@H](C)O3)cc1`, the caspase activation was 0.557%.
The same measure for `C[C@H]1CCCCO[C@@H](CN(C)Cc2ccc3c(c2)OCO3)[C@@H](C)CN([C@@H](C)CO)C(=O)c2cc(NC(=O)c3ccccc3)ccc2O1`: -0.254%; for `C[C@@H]1CN([C@@H](C)CO)C(=O)c2cc(NC(=O)Nc3ccccc3)ccc2O[C@H]1CN(C)S(=O)(=O)c1ccccc1`: -0.0866%; for `C[C@@H]1CCCCO[C@H](CN(C)C(=O)Nc2cccc3ccccc23)[C@H](C)CN([C@@H](C)CO)C(=O)c2cc(NC(=O)CCCN(C)C)ccc2O1`: -0.756%.
The same measure for `COc1ccc(CN(C)C[C@@H]2OCCCC[C@H](C)Oc3ccc(NS(=O)(=O)c4ccc(F)cc4)cc3C(=O)N([C@@H](C)CO)C[C@@H]2C)cc1`: 0.494%; for `O=C(NO)c1cccc(C(=O)N/N=C/c2c[nH]c3ccccc23)c1`: -1.04%.
Consider `C[C@@H]1CN([C@@H](C)CO)C(=O)CCCn2nncc2CO[C@@H]1CN(C)S(=O)(=O)c1ccc(-c2ccccc2)cc1`, for which the caspase activation was -0.179%.
For `Cc1ccc(S(=O)(=O)Nc2ccc3c(c2)C(=O)N([C@H](C)CO)C[C@H](C)[C@H](CN(C)C(=O)Nc2ccc4c(c2)OCO4)OCCCC[C@@H](C)O3)cc1`, the caspase activation was -0.5%.
With `C[C@@H]1CCCCO[C@@H](CN(C)Cc2ccccc2)[C@H](C)CN([C@H](C)CO)C(=O)c2cc(NC(=O)Nc3cccc4ccccc34)ccc2O1`, the caspase activation was 1.29%.
Consider `C[C@@H]1CCCCO[C@@H](CN(C)CC2CCCCC2)[C@H](C)CN([C@H](C)CO)C(=O)c2cc(NC(=O)C3CCCCC3)ccc2O1`, for which the caspase activation is 0.00789%.
`CC(C)NC(=O)Nc1ccc2c(c1)C(=O)N([C@H](C)CO)C[C@H](C)[C@@H](CN(C)Cc1ccc3c(c1)OCO3)OCCCC[C@H](C)O2`: the caspase activation was -0.756%.
As for `CNC[C@H]1OCCCC[C@@H](C)Oc2ccc(NS(C)(=O)=O)cc2C(=O)N([C@@H](C)CO)C[C@H]1C`, the caspase activation was -0.624%.
In the case of `COc1ccc(S(=O)(=O)Nc2ccc3c(c2)C(=O)N([C@H](C)CO)C[C@@H](C)[C@H](CN(C)C(=O)c2ccncc2)OCCCC[C@@H](C)O3)cc1`, the caspase activation is 0.262%.
For `C[C@H]1CN([C@@H](C)CO)C(=O)CCCn2cc(nn2)CO[C@@H]1CN(C)S(=O)(=O)c1ccccc1C#N`, the caspase activation was 0.483%.
Take `C[C@H]1CN([C@@H](C)CO)C(=O)Cc2cc(NC(=O)CCCCCC(=O)Nc3ccccc3N)ccc2O[C@@H]1CN(C)Cc1ccncc1`: the caspase activation was -0.722%.
As for `CC(C)NC(=O)Nc1ccc2c(c1)C(=O)N([C@@H](C)CO)C[C@@H](C)[C@H](CN(C)Cc1ccc(Cl)c(Cl)c1)OCCCC[C@H](C)O2`, the figure is -1.26%; as for `COc1ccc(NC(=O)N(C)C[C@H]2OCCCC[C@H](C)Oc3ccc(NC(=O)NC4CCCCC4)cc3C(=O)N([C@@H](C)CO)C[C@@H]2C)cc1`, -0.198%.
For the molecule `C[C@@H]1CN([C@H](C)CO)C(=O)c2cc(NC(=O)Cn3cnnn3)ccc2O[C@@H]1CN(C)C(=O)Nc1ccc2c(c1)OCO2`, the caspase activation was -0.00909%.
As for `C[C@H](CO)N1C[C@H](C)[C@@H](CN(C)CC2CC2)OCCCC[C@H](C)Oc2ccc(NC(=O)Cc3ccccc3)cc2C1=O`, the figure is 0.105%; as for `CCCN(C)C[C@@H]1OCCCC[C@@H](C)Oc2ccc(NC(=O)Nc3ccc(C(F)(F)F)cc3)cc2C(=O)N([C@H](C)CO)C[C@H]1C`, 1.62%; as for `C[C@H](CO)N1C[C@H](C)[C@@H](CN(C)Cc2ccncc2)Oc2ccc(NS(=O)(=O)c3ccc(Cl)cc3)cc2CC1=O`, -1.19%.

For the origin of these results see PubChem BioAssay AID2465 (Broad Institute, 2010).
